# In PubChem BioAssay:
# Unmarked numbers belong to inactive results. Results filed as inconclusive are left out. Active and inactive are the calls of the source.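 How the source made its calls, unless noted: active means growth inhibition above 25% in both replicates, a cutoff set 3 SD above the mean; inconclusive means above 25% in only one replicate; inactive means the rest.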
# How the values were obtained:
# [1] = OD615 S. cerevisiae growth inhibition, permissive medium, pilot counter-assay, permissive growth control for S. cerevisiae lifespan shortening project (AID 705); settings: OD615, 24 h, at 10 µM, active compounds read high
# In short: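 System: engineered DeaD yeast; Medium: permissive raffinose/galactose medium; Compound dosing: 10 µM single dose, 0.25% DMSO; Incubation: 4 h cell pre-growth, 24 h exposure at 30 °C; Technique: OD at 615 nm; Evaluation: growth inhibition from lowered OD615 after 24 h.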
# [2] = Restrictive medium S. cerevisiae growth inhibition, OD615, pilot screen of yeast lifespan reduction project, restrictive growth control (AID 706;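 active means growth inhibition above a set limit, 3 SD over mean compound inhibition, in both replicates, cut at about 43% in these data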;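 further: modified DeaD lifespan yeast strain shifted to restrictive glucose medium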); settings: OD615, 48 h, at 10 µM, active compounds read high
# In short: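 Material: modified S. cerevisiae; buffer or medium: CSMM-D glucose medium; doses: one concentration, 10 µM final, 0.25% DMSO; incubation: 48 h compound exposure at 30 °C; detection: optical density at 615 nm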
# [3] = viability gain of MRP-1-high H69AR cells under doxorubicin, pilot screen, MRP-1 activator project, CellTiter-Glo, duplicate (AID 807;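 active means viability increase at or above a cutoff of the median across tested compounds plus 3 SD, cut at about 8.5% in these data, passing the limit was not always enough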;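 further: compound pretreatment 18-22 h then 72 h combined with doxorubicin; 0% = doxorubicin alone and 100% = vehicle without doxorubicin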); settings: H69AR viability with doxorubicin, CellTiter-Glo luminescence; at 10 µM; active compounds read high
# [4] = growth suppression of beta-catenin knockout HCT116, pilot screen, human colon tumor cells (AID 823;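 active means cell viability at or below a set limit in both duplicate runs, the limit being the all-compound median minus 4 SD, cut at about 23% in these data, passing the limit was not always enough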;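 further: 0% = wells killed by 20 µM Hyamine and 100% = untreated DMSO cell wells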); settings: CellTiter-Glo, 60 h, at 10 µM, active compounds read low
# [5] = growth suppression of PTEN-deleted HCT116, pilot screen, cell-based, HCT116 clonal line, CellTiter-Glo (AID 824;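 active means viability at or below 27.92% in each of two runs, the all-compound median minus 4 SD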;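 further: 0% = 20 µM Hyamine control and 100% = vehicle cell control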); settings: 60 h, at 10 µM, active compounds read low
# [6] = inhibitors of the yeast RAM network, pilot screen, dse1pr::URA3 reporter, 5-FOA selection (AID 869;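 active means inhibition over a set limit, the all-compound mean plus 3 SD, in both replicate runs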;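 further: 0% = DMSO wells with no growth and 100% = 10 µM 1-NA-PP1 with full growth; RAM network block rescues cells from 5-FOA so hits raise OD615 growth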); settings: S. cerevisiae dse1pr::URA3 5-FOA growth, OD615, 2 d; at 10 µM; active compounds read high; strain carries analog-sensitive mutant Cbk1 kinase
# [7] = RAM signaling pathway blockade in yeast – S. cerevisiae, Pdr1DBD-CYC8 efflux-inhibited sensitized strain, primary screen (AID 1298;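 active means RAM network inhibition above 8.4% in each of two replicates, 3 SD over the compound average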;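 further: 0% = DMSO untreated cells without growth and 100% = 10 µM 1-NA-PP1 full growth; higher means more yeast growth rescued from 5-FOA killing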); settings: S. cerevisiae cbk1-as DSE1-URA3 strain, 5-FOA growth OD615, 2 d; at 50 µM; active compounds read high
Structure (SMILES),growth inhibition [1],growth inhibition [2],viability increase [3],viability [4],viability [5],inhibition [6],RAM network inhibition [7]
Cc1nc2sc(C(c3cccs3)N3CCN(Cc4ccccc4)CC3)c(O)n2n1 (stereo unspecified),-7.44%,-19.6%,-1.47%,101%,89.8%,-0.06%,4.97%
N#CCCN1CCN(S(=O)(=O)c2ccc(S(=O)(=O)N3CCOCC3)cc2)CC1,-6.47%,4.95%,0.97%,95.2%,98.8%,-0.88%,-2.16%
CC(Sc1ccc2nnc(-c3ccc(F)cc3)n2n1)C(=O)O (stereo unspecified),8.21%,52.5% (active),-1.09%,100%,94.2%,1.28%,1.27%
Cn1c(C(=O)N2CCN(C3CCCCC3)CC2)cc2c(=O)n(C)c3ccccc3c21,-0.185%,4.76%,-1.32%,105%,101%,1.2%,0.21%
O=C(Cn1nnc(-c2ccccc2F)n1)Nc1cccc2ncccc12,1.42%,-14.2%,-2.32%,103%,98%,1.36%,2.23%
O=C(CCn1c(=O)sc2ccccc21)NCc1ccccc1,4.34%,-2.52%,-0.79%,107%,105%,2%,2.7%
Cc1cc(N2CCN(C(c3ccccc3)c3ccc(Cl)cc3)CC2)n2ncnc2n1 (stereo unspecified),-1.52%,7.98%,-4.33%,66.1%,63.2%,0.13%,3.39%
CCC(=O)N1CCc2cc(Br)cc(S(=O)(=O)N3CCN(C(=O)c4ccco4)CC3)c21,-4.72%,-21.7%,-1.56%,91.6%,95.4%,2.48%,1.88%
Cn1c(/N=C/c2cccs2)nc2ccccc21,-8.72%,-5.94%,-2.39%,93.9%,94.8%,2.46%,1.77%
Nc1ccc(-c2nc3ccc(N)cc3o2)cc1,0.07%,7.21%,-1.18%,100%,86.8%,3.98%,6.51%
COCCn1c(C)cc(C(=O)CSc2nnc3ccccn23)c1C,8.47%,3.52%,-1.95%,98.8%,91.7%,0.76%,2.51%
O=C(c1cccc(S(=O)(=O)N2CCOCC2)c1)N1CCOCC1,-3.56%,-5.11%,-0.71%,101%,97.9%,0.835%,1.18%
C=CC1C(N2CCOCC2)C(C)(C)S1(=O)=O (stereo unspecified),4.78%,5.46%,-1.46%,102%,101%,1.38%,-0.28%
O=C(CSc1nc2cc(Cl)ccc2s1)c1ccco1,-10.9%,11.2%,-4.44%,95%,93.8%,-0.07%,-1.19%
O=C1c2ccccc2C(Nc2ccc3c(c2)OCCO3)N1Cc1ccccc1 (stereo unspecified),-4.61%,8.43%,-1.12%,88.7%,80.9%,0.61%,2.3%
O=c1cc(N2CCOCC2)[nH]c(=O)n1Cc1ccc(F)cc1,5.3%,-2.77%,0.52%,95.3%,99.1%,1.04%,-0.98%
O=C(Cn1cc2c(n1)CCCC2)Nc1ccccc1Cl,-4.82%,-3.03%,-1.53%,99.4%,98.9%,1.91%,1.47%

Structure (SMILES),growth inhibition [1],growth inhibition [2],viability increase [3],viability [4],viability [5],inhibition [6],RAM network inhibition [7]
O=C(O)c1n[nH]c2ccccc12,-1.77%,-21.2%,-2.36%,99.2%,95.6%,0.89%,0.16%
COCCCN1CC23C=CC(O2)C(C(=O)O)C3C1=O (stereo unspecified),2.65%,-2.98%,-1.24%,102%,106%,-0.105%,4.16%
O=C(CSc1cn(CCNC(=O)c2cccs2)c2ccccc12)NCC1CCCO1 (stereo unspecified),-13.8%,-23.4%,0.16%,96.2%,96.1%,1.61%,1.6%
CCC(C)Sc1nc2c([nH]c3ccccc32)c(=O)n1C (stereo unspecified),-16.9%,-15.8%,-4.85%,72.4%,70.6%,2.48%,3.48%
Cn1c(C(=O)N2CCC(C(=O)N3CCOCC3)CC2)cc2sccc21,-9.67%,-7.13%,1.85%,98.7%,98.8%,0.59%,0.9%
Cn1c(=O)c2c(nc(CN3CCN(C(=O)c4ccco4)CC3)n2Cc2ccccc2F)n(C)c1=O,-1.06%,-6.51%,-4.26%,101%,89.8%,2.1%,3.22%
Cc1cc(C)n2nc(SCC(=O)Nc3ccc(F)cc3)nc2n1,-11.7%,-10.9%,-1.21%,111%,98.5%,2.25%,-0.94%
Cc1nnc(SCCn2c(N3CCN(c4ccccc4)CC3)nc3c2c(=O)n(C)c(=O)n3C)s1,-8.87%,-18.3%,-1.99%,104%,102%,1.23%,2.19%
COc1cccc(NC(=O)CSc2nnc(Cn3c(=O)sc4ccccc43)n2C)c1,1.18%,18.9%,-2.91%,102%,104%,2.37%,4.95%
Cc1ccc(NC(=O)NCCN2C(=O)C3C4C=CC(C4)C3C2=O)cc1 (stereo unspecified),-8.32%,10.9%,-0.07%,98%,102%,0.865%,1.04%
O=C(Nc1ccc(S(=O)(=O)N2CCCCCC2)cc1)c1ccc(Br)o1,-4.67%,0.21%,-3.03%,69.6%,59.7%,2.62%,5.05%
CCCCCn1c(SCc2cccc(C)c2)nc2c1c(=O)[nH]c(=O)n2C,-12.8%,-18.8%,-7.54%,70.1%,66.4%,1.67%,5.94%
Cc1ccc(C(=O)NCc2ccc(Cl)c(Cl)c2)o1,-3.73%,4.06%,0.03%,98%,98.5%,0.67%,1.28%
O=C(Nc1sc2c(c1C(=O)O)CCCC2)c1cccs1,5.62%,15.9%,-1.03%,79.5%,57%,-1.22%,-2.15%
C=CCn1cc(C(=O)NCc2cccnc2)c(=O)c2cc(S(=O)(=O)N(CC)CC)ccc21,-7.53%,-8.9%,-3.95%,103%,97%,1.33%,0.51%
CC1CN(CCC(=O)Nc2ccc3c(c2)CCC3)CC(C)O1 (stereo unspecified),-3.75%,-3.82%,-0.55%,97.5%,93%,0.995%,6.16%
